pIC50: −log10 of the molar value. Calls of active or inactive are those of the source. No cut-off for these calls is given here.
Experiments:
[1] = test system: HeLa; assay: Effect on Bax expression in human HeLa cells at 250 to 500 nM after 24 to 48 hrs by Western blot analysis; type: functional, cell-based
Outline: (§1)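 HeLa cells treated for 24 or 48 h, washed twice with ice-cold PBS and lysed on ice 30 min; lysates spun at 15000 ×g, 4 °C. Protein (20 μg) resolved by SDS–PAGE on 7.5–15% gels and blotted to PVDF. Specific primary antibodies for 2 h at room temperature, then peroxidase secondary for 60 min, ECL detection. Membranes stripped and reprobed for β-actin as loading control.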

[2] = test system: HeLa; assay: Downregulation of Xiap expression in human HeLa cells at 250 to 500 nM after 24 hrs by Western blot analysis; type: functional, cell-based; outline: as §1
[3] = test system: Jurkat; assay: Ratio of compound IC50 to CA-4 IC50 for human Jurkat cells after 72 hrs by MTT assay; type: functional
[4] = species on record: Bos taurus; assay: Displacement of [3H]colchicine from tubulin in bovine brain at 5 uM DEAE-cellulose filter method
[5] = test system: CCRF-CEM; assay: Resistance ratio of IC50 for human vinblastine-resistant CEM/VBL100 cells overexpressing P-glycoprotein to IC50 for human CEM cells; type: functional
[6] = target: T1, M-phase inducer phosphatase 3 (Homo sapiens) (UniProt P30307); assay: Induction of cdc25C phosphorylation in human HeLa cells assessed as cdc2 kinase dephosphorylation at Tyr15 in human HeLa cells at 250 to 500 nM after 24 to 48 hrs by Western blot analysis; type: cell-based; outline: as §1
T1 sequence (whole entry): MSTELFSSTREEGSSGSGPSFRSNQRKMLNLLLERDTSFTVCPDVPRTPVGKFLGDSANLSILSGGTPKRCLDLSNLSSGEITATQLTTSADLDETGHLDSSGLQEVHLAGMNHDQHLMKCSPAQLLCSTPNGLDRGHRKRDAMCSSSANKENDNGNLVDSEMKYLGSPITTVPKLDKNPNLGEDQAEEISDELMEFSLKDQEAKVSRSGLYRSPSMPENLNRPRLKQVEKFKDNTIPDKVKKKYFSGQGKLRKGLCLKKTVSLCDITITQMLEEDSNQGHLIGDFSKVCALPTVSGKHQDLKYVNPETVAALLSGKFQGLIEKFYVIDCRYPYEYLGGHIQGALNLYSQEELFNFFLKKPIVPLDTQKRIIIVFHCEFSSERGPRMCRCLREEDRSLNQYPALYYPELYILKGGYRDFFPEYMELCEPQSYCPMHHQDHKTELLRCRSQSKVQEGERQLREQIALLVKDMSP

[7] = test system: HeLa; assay: Induction of apoptosis in human HeLa cells assessed as increase in caspase-3-mediated PARP cleavage at 250 to 500 nM after 24 to 48 hrs by Western blot analysis; type: functional, cell-based; outline: as §1
[8] = test system: HeLa; assay: Induction of apoptosis in human HeLa cells at 500 nM after 24 to 48 hrs by Annexin V-FITC/propidium iodide staining based biparametric cytofluorimetric analysis; type: functional, cell-based
Outline: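 HeLa cells treated at 250 or 500 nM for 24 or 48 h, then labelled with annexin-V-FITC (phosphatidylserine) plus propidium iodide. Red and green fluorescence measured by biparametric flow cytometry. Mean ± SEM of three independent experiments.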

[9] = test system: Jurkat; assay: Cell cycle arrest in human Jurkat cells assessed as decrease in accumulation of cells at S phase after 24 hrs by propidium iodide staining based flow cytometric analysis; type: functional
Outline: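 HeLa or Jurkat cells (5 × 10⁵, exponential growth) treated 24 h with 31–500 nM compound. Cells fixed in ice-cold 70% ethanol, treated with lysis buffer containing RNase A and 0.1% Triton X-100, then stained with propidium iodide. DNA content measured by flow cytometry to give phase distribution. Mean ± SEM of three independent experiments.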

[10] = test system: LoVo; assay: Antiproliferative activity against human LoVo cells after 72 hrs by MTT assay; type: functional, cell-based
Outline: (§2)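 Cells seeded at 8 × 10³ per well and incubated 18 h at 37 °C, 5% CO₂, then exposed to a range of compound concentrations for 72 h at 37 °C. Jurkat and HL-60 were grown in RPMI-1640, the others in DMEM, with penicillin, streptomycin and 10% FBS. DMSO stocks (10 mM); DMSO ≤0.25% final. Viability by MTT. […] Mean ± SE of ≥3 independent experiments.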

[11] = test system: HeLa; assay: Induction of apoptosis in human HeLa cells assessed as disappearance of uncleaved caspase-2 protein at 250 to 500 nM after 24 to 48 hrs by Western blot analysis; type: functional, cell-based; outline: as §1
[12] = Antiproliferative activity against human vinblastine-resistant CEM/VBL100 cells overexpressing P-glycoprotein after 72 hrs by MTT assay; type: functional, cell-based; details: CEM/VBL100, 72 h
[13] = test system: A549; assay: Ratio of CA-4 IC50 to compound IC50 for human A549 cells after 72 hrs by MTT assay; type: functional
[14] = test system: Jurkat; assay: Antiproliferative activity against human Jurkat cells after 72 hrs by MTT assay; type: functional, cell-based; outline: as §2
[15] = test system: A549; assay: Resistance ratio of IC50 for human taxol-resistant A549-T12 cells expressing tubulin mutant gene to IC50 for human A549 cells; type: functional

SMILES: CCOc1ccc(-c2sc(NC)nc2-c2cc(OC)c(OC)c(OC)c2)cc1
- Activity [1]: inactive
- Activity [2]: Active
- Ratio IC50 [3]: 0.34
- inhibition [4]: 83%
- Ratio IC50 [5]: 2.9
- Activity [6]: Active
- Activity [7]: Active
- Activity [8]: Active
- Activity [9]: Dose-dependent effect
- pIC50 [10]: 7.51
- Activity [11]: Active
- pIC50 [12]: 8.92
- Ratio IC50 [13]: 5
- pIC50 [14]: 8.77
- Ratio IC50 [15]: 0.5

— ChEMBL document CHEMBL2202972, “Synthesis and biological evaluation of 2-substituted-4-(3',4',5'-trimethoxyphenyl)-5-aryl thiazoles as anticancer agents” (Bioorg Med Chem, 2012)
